High-throughput results deposited in PubChem BioAssay by several laboratories.
A3G deaminase – blocks human APOBEC3G single-stranded DNA deamination. Q9HC16. recombinant A3G, ssDNA deamination FAM/TAMRA fluorescence. inhibition, % at 20 µM. 0.28% of 330,000 active. AID 493012;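 active = inhibition of at least 40% at 20 µM, with no more than 30% in the related APOBEC3A deaminase screen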;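 also: plate controls were DMSO wells with A3G for no effect and wells lacking A3G enzyme for full effect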
ABHD5-PLIN5 inh – inhibitors of human ABHD5-perilipin-5 interaction; inhibition, % at 4 µM; AID 602281; Q00G26+Q8WTS1; Split G. princeps luciferase complementation, luminescence, 4 h; 0.78% of 360,000 active;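 active = inhibition above the mean inhibition across every tested compound plus 3 SD, cut at about 22% in these data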;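 also: 0% = DMSO only wells and the 100% control is not disclosed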
APOBEC3A inh – human APOBEC3A DNA deaminase inhibition; recombinant A3A, FAM/TAMRA ssDNA deamination fluorescence; inhibition, % at 20 µM; 0.41% of 330,000 active; P31941;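 active = at least 40% inhibition at 20 µM here, with at most 30% in a related deaminase screen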;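 also: plate controls were A3A with DMSO for no effect and wells lacking A3A enzyme for full effect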
FN deposition inh – fibronectin deposition inhibition | AH1F fibroblasts, Alexa488-fibronectin deposition fluorescence, overnight | inhibition, % at 12.6 µM | 0.086% of 350,000 active | AID 743247;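 active = mean inhibition across replicates of 30% or more, regardless of how many single replicates reach that level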;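 also: positive control wells lacked labelled fibronectin entirely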
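Measured by – fluorescence 485/525 nm · System – AH1F fibroblast monolayer, labelled fibronectin deposition · Amount – 10000 cells per well · Buffer or medium – serum-reduced DMEM (2% serum) · Doses – single dose, pinned · Also added – fluorescent fibronectin at 24 nM final · Schedule – 1 h cell attachment, overnight exposure to compound and label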
ABHD5 PLIN5 conf – confirmation of human ABHD5-PLIN5 interaction inhibitors; shares compounds with ABHD5-PLIN5 inh; biochemical ABHD5-PLIN5 interaction, luminescence; inhibition, % at 4 µM; 67% of 2,200 active; in the data active = inhibition above about 23%;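 also: 0% = DMSO vehicle wells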
HNF4 split-luc – active in HNF4 split-luciferase counter-screen for ABHD5-PLIN5 inhibitors | shares compounds with ABHD5-PLIN5 inh | HNF4 dimerization, luminescence, biochemical | inhibition, % at 4 µM | 77% of 2,200 active | AID 651674;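 active = mean inhibition across replicate wells exceeding the computed hit threshold, cut at about 13% in these data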;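 also: light from luciferase halves that rejoin when HNF4 fusion proteins dimerize; 0% = DMSO only wells and the 100% control is not given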
Target sequence (P41235 whole entry, looked up, the tested form may be a part): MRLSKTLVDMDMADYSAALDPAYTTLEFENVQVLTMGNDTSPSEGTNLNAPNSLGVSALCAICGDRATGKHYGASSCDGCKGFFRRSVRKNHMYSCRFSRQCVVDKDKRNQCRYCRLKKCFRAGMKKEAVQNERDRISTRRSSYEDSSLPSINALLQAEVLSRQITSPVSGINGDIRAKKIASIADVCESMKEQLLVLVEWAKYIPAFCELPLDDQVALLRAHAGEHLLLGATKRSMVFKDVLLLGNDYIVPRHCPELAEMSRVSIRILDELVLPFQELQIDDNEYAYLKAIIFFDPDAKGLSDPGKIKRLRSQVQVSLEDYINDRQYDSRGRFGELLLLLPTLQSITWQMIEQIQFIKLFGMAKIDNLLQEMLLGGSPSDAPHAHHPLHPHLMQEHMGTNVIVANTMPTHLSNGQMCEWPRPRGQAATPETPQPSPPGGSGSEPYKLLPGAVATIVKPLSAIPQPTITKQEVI
* hit, by the source's call; · = no result given. Rows were chosen to be rich in hits. Some 1.2% of all compounds tested hit in one or more screens of this group.

SMILES	A3G deaminase	ABHD5-PLIN5 inh	APOBEC3A inh	FN deposition inh	ABHD5 PLIN5 conf	HNF4 split-luc
Cc1ccc(OC(=O)N(C)C[C@H]2OCc3ccccc3-c3c(n(C)c4ccccc34)C(=O)N([C@H](C)CO)C[C@@H]2C)cc1	·	·	·	4	·	·
O=C(O)C[C@@H]1CC[C@H]2NC[C@@H](O)COC[C@@H]2O1	·	·	·	3	·	·
COc1ccc(OC(=O)N(C)C[C@H]2OCc3ccccc3-c3c(n(C)c4ccccc34)C(=O)N([C@@H](C)CO)C[C@@H]2C)cc1	·	·	·	-10	·	·
CN(C)c1ccc(/C=C/c2cc[n+](C)c3ccccc23)cc1	·	23*	·	0	31*	30*
O=C1NC(=O)C(=Cc2ccc3ccccc3c2)C(=O)N1	-1	16	2	2	·	·
CC/C(=N\Nc1ccccc1)c1c(O)n(-c2ccccc2)c(=O)[nH]c1=O	5	25*	0	7	16	19*
Nc1c(C(=O)NCc2ccco2)c2nc3ccccc3nc2n1Cc1ccccc1	-5	25*	-2	1	35*	36*
O=C(O)[C@@H]1[C@@H](CO)[C@@H]2Cn3c(ccc(C4=CCCCC4)c3=O)[C@H]1N2C(=O)Cc1ccccn1	·	·	·	7	·	·
Cc1c(C=C2C(=O)N(C)C(=O)N(C)C2=O)c(=O)n(-c2ccccc2)n1C	-6	36*	-2	1	12	51*
OC12ONC(c3ccccn3)C1N1CCC2CC1 (stereo not drawn)	-3	52*	-3	-8	2	25*
C[C@H](Cc1ccc(OCC(=O)O)cc1)NC[C@H](O)c1cccc(Cl)c1	·	·	·	-4	·	·
C/C=C/c1ccc(C2[C@@H]3CN(C(=O)C4CCCC4)C[C@H]2N3)cc1 (stereo partly drawn)	·	·	·	-5	·	·
Cc1noc(C)c1CSCC(=O)Nc1ccc(C#N)c(Cl)c1	-6	3	0	-1	·	·
O=C1NC(=S)NC(=O)C1=Cc1cccn1-c1ccc(O)cc1	·	24*	·	3	91*	95*
O=C1NC(=O)C(=Cc2ccc(N3CCN(C(=O)c4ccccc4)CC3)c([N+](=O)[O-])c2)C(=O)N1	-4	41*	0	3	91*	90*
N#CCCn1cc(C=C2C(=O)NC(=O)NC2=O)c(-c2ccccc2)n1	7	23*	2	7	51*	84*
Cc1cc(C)cc(N2C(=O)NC(=O)/C(=C\c3cccn3-c3ccccc3)C2=O)c1	1	25*	3	·	58*	70*
Cn1c(O)c(/C=N/c2ncccn2)c(=O)n(C)c1=O	-6	40*	-2	1	8	23*
Brc1ccc2c(c1)C(OC1CN3CCC1CC3)c1ccccc1CS2 (stereo not drawn)	-5	29*	-1	·	11	12*
COC(=O)c1nc(-c2ccc3c(n2)C(=O)C(N)=C(OC)C3=O)c(N)c(-c2ccc(OC)c(OC)c2O)c1C	-1	25*	3	-1	-16	14*
O=Cc1cn(Cc2c(F)cccc2Cl)c2ccccc12	-4	0	1	-2	·	·
COC(=O)C[C@@H]1CC[C@H]2NC[C@@H](O)COC[C@@H]2O1	·	·	·	7	·	·
Oc1ccc2c3c1O[C@H]1[C@@H](O)CC[C@@]4(O)[C@@H](C2)N(CC2CCC2)CC[C@]314	-7	3	-1	-6	·	·
Cc1ccc(N2C(=O)NC(=O)/C(=C/c3cnc(-c4ccccc4)nc3)C2=O)cc1C	-4	33*	1	-7	87*	73*
CN1C(=O)C(=Cc2ccc(OCC(=O)Nc3ccccc3)cc2)C(=O)N(C)C1=O	-5	50*	-4	·	12	28*
SMILES	A3G deaminase	ABHD5-PLIN5 inh	APOBEC3A inh	FN deposition inh	ABHD5 PLIN5 conf	HNF4 split-luc
O=C(O)[C@H]1[C@H](CO)[C@H]2Cn3c(ccc(-c4cccnc4)c3=O)[C@@H]1N2C(=O)Nc1cc(F)ccc1F	·	·	·	13	·	·
CCc1nnc(NS(=O)(=O)c2ccc(N=Cc3c(O)n(-c4ccc(Cl)cc4)c(=O)[nH]c3=O)cc2)s1	-4	30*	0	-9	7	16*
C/C=C/c1ccc(C2[C@H]3CNC[C@@H]2N3Cc2ccccn2)cc1 (stereo partly drawn)	·	·	·	-10	·	·
O=C1NC(=O)N(c2ccccc2)C(=O)/C1=C/c1ccoc1	5	4	10	4	·	·
CCOC(=O)C1C(OC(=O)c2ccccc2)CC2CCC1N2C (stereo not drawn)	·	26*	·	·	35*	1
N#CC(C#N)=NNc1ccc(-n2ccc(C(F)(F)F)n2)cc1	1	58*	-3	-27	83*	71*
O=C1NC(=O)N(c2ccccc2)C(=O)/C1=C/c1coc2ccc(O)cc2c1=O	-1	37*	10	0	90*	88*
C=CCN1C(=O)NC(=O)/C(=C\c2ccc(-c3ccccc3[N+](=O)[O-])o2)C1=O	-2	40*	-1	20	84*	82*
O=C1NC(=O)N(c2ccc(Cl)cc2)C(=O)/C1=C/c1coc2ccc(O)cc2c1=O	0	25*	7	2	87*	81*
O=C1NC(=O)C(=Cc2ccc(Cl)cc2)C(=O)N1	·	27*	·	-6	76*	75*
O=C(O)[C@@H]1[C@@H](CO)[C@@H]2Cn3c(ccc(-c4ccncc4)c3=O)[C@H]1N2S(=O)(=O)c1ccccc1F	·	·	·	4	·	·
CCN(CC)c1ccccc1	-10	3	-3	·	·	·
CCOC(=O)[C@]12Cc3cc(C)ccc3[C@H]1N(C(C)C)C(=O)c1ccccc12	·	26*	·	21	25*	21*
